Tests used:
[1] = molecular target: GABA-A receptor; anion channel; experiment: Displacement of [3H]flunitrazepam from GABA-A benzodiazepine receptor of rat cerebral cortex membrane; type: tissue-based
Procedure, shortened: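 Rat cerebral cortex P2+P3 membranes (fresh tissue, two freeze-thaw-wash cycles to remove endogenous GABA), 0.4 mg protein. Incubated with 1 nM [3H]flunitrazepam and six concentrations (1 × 10^-5 – 1 × 10^-10 M) for 30 min at 4 °C. Filtered on GF/b filters and counted. […] IC50 from log-logit regression, mean of replicates.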

Mus musculus [2] = species: Mus musculus; experiment: Anticonvulsant activity against pentylenetetrazole-induced clonic seizures in mice; type: functional
Procedure, shortened: (§1)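 Female adult ICR mice, groups of eight, given test compound ip (100 mg/kg screen) in 0.5% aqueous methylcellulose or vehicle. Challenged 30 min later with pentyletetrazole 80 mg/kg sc and scored for clonic seizures.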

[3] = molecular target: GABA-A receptor; anion channel; experiment: Displacement of [3H]-diazepam from GABA-A benzodiazepine receptor of rat cerebral cortex membrane; type: tissue-based
Procedure, shortened: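 Membranes skipped the freeze-thaw-wash cycles, so endogenous GABA was retained. Six concentrations (1 × 10^-5 – 1 × 10^-10 M), 30 min at 4 °C, glass-fiber filtration and scintillation counting. IC50 from log-logit regression.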

Mus musculus [4] = species: Mus musculus; experiment: Compound was tested for anticonvulsant activity against maximal electroshock-induced […] seizures in mice at 50mA, 200 ms; type: functional
Mus musculus [5] = experiment: Compound was tested for anticonvulsant activity against pentylenetetrazole-induced clonic seizures in mice at 80 mg/kg sc; type: functional; conditions: route subcutaneous; procedure, shortened: as §1
Mus musculus [6] = species: Mus musculus; experiment: (§2) Neurotoxicity against mice in rotarod test; type: toxicity, organism-based; conditions: in vivo
Procedure, shortened: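 Groups of five randomly selected mice were dosed 30 min before being placed on a knurled 28-mm rod rotating at 6 rpm. Failure to stay on the rod for 1 min was scored as neurotoxic. ED50 (mg/kg ip) and confidence limits came from probit analysis.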

Mus musculus [7] = species: Mus musculus; experiment: Anxiolytic activity by light/dark exploratory behavioral test in mice; type: functional
Procedure, shortened: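 Mice were dosed 30 min before testing, then placed individually in a two-compartment light/dark activity chamber and left undisturbed for 5 min. Time spent in each compartment was compared with vehicle-treated mice by Dunnett's t test. Minimal effective dose and sedative dose reported in mg/kg ip.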

Mus musculus [8] = species: Mus musculus; experiment: Potentiation of ethanol (EtOH) induced sleep time in mice; type: functional; conditions: read-out: MED
Procedure, shortened: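 Compound given orally; the minimal effective dose (mg/kg po) for potentiating ethanol-induced sleep time in mice was reported.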

Rattus norvegicus [9] = species: Rattus norvegicus; experiment: Ratio of IC50 values for [3H]-Ro- 15-1788 binding in absence and presence of added GABA (rat cerebral cortex); type: functional
Procedure, shortened: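 Rat cerebral cortex membranes. IC50 for displacement of [3H]Ro 15-1788 was measured without and with excess added GABA. The ratio of the two IC50 values served as the index of agonist efficacy.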

Rattus norvegicus [10] = species: Rattus norvegicus; experiment: Anxiolytic activity by vogel punished drinking test in rats; type: functional; conditions: read-out: MED
Procedure, shortened: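 Modified Vogel conflict test. Rats were water-deprived for 48 h with food available. A drinkometer delivered a 0.65 mA shock after every 20th lick during a 3-min session starting at the first shock. Total shocks were compared with vehicle-treated rats by Dunnett's t test. Minimal effective dose reported in mg/kg ip.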

Mus musculus [11] = experiment: Anticonvulsant activity against picrotoxin-induced clonic seizures in mice at 3.2 mg/kg sc; type: functional; conditions: route subcutaneous
Mus musculus [12] = experiment: Compound was tested for anticonvulsant activity against bicuculline-induced clonic seizures in mice at 2.7 mg/kg sc; type: functional; conditions: route subcutaneous
[13] = as §2; type: toxicity, organism-based; conditions: mouse, in vivo
Procedure, shortened: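 Mice in groups of five, dosed ip 30 min before being placed on a knurled 28 mm rod rotating at 6 rpm. Failure to stay on for 1 min was scored as neurotoxic. ED50 and confidence limits were obtained by probit analysis.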

Row | Compound | IC50 [1] | ED50 (Mus musculus [2]; Mus musculus, read-out: ED50) | further results
1 | Cc1ccc2nc(-c3ccc(Cl)cc3)n(CC(=O)N(C)C)c2n1 | 0.88 µM | 2.5 mg/kg | –
2 | CN(C)C(=O)Cn1c(-c2ccc(Cl)cc2)nc2cc(Cl)cnc21 | > 10 µM | 56.2 mg/kg | –
3 | O=C(Cn1c(-c2ccc(Cl)cc2)nc2cccnc21)N1CCCCC1 | 2.7 µM | 56.2 mg/kg | –
4 | CCOC(=O)CNC(=O)Cn1c(-c2ccc(Cl)cc2)nc2cccnc21 | – | – | IC50 [3]: 9.1 µM
5 | CC(C)N(C(=O)Cn1c(-c2ccc(Cl)cc2)nc2cccnc21)C(C)C | > 10 µM | – | –
6 | O=C(Cn1c(-c2ccc(Cl)cc2)nc2cccnc21)Nc1ccccn1 | 0.31 µM | 100 mg/kg | –
7 | CCC1(C)CC(=O)NC1=O (configuration not stated) [ETHOSUXIMIDE] | – | – | ED50 (Mus musculus [4]): > 1000 mg/kg; ED50 (Mus musculus [5]): 130 mg/kg
8 | CN(C)CCNC(=O)Cn1c(-c2ccc(Cl)cc2)nc2cccnc21 | > 10 µM | 62 mg/kg | –
9 | Cc1ccc(-c2nc3ccc(Cl)nc3n2CC(=O)N(C)C)cc1 | 0.15 µM | 2.7 mg/kg | ED50 (Mus musculus [6]): 15.2 mg/kg; Sedative dose (Mus musculus [7]): 5.62 mg/kg; minimal effective dose (Mus musculus [7]; read-out: MED): 0.1 mg/kg; minimal effective dose (Mus musculus [8]): 10 mg/kg; GABA shift (Rattus norvegicus [9]): 3.06; minimal effective dose (Rattus norvegicus [10]): 1 mg/kg
10 | CN(C)C(=O)Cn1c(-c2ccoc2)nc2cccnc21 | > 10 µM | – | –
11 | CCCN(C)C(=O)Cn1c(-c2ccc(Cl)cc2)nc2cccnc21 | 0.68 µM | 11.6 mg/kg | –
12 | O=C(Cn1c(-c2ccc(Cl)cc2)nc2cccnc21)Nc1ccncc1 | 0.47 µM | – | –
13 | C[C@H](C(=O)N(C)C)n1c(-c2ccc(Cl)cc2)nc2cccnc21 | > 10 µM | 43.5 mg/kg | –
14 | O=C1NC(=O)C(c2ccccc2)(c2ccccc2)N1 [PHENYTOIN] | – | – | ED50 (Mus musculus [11]): > 100 mg/kg; ED50 (Mus musculus [12]): > 100 mg/kg; ED50 (Mus musculus [5]): > 300 mg/kg
15 | CN(C)CCN(C)C(=O)Cn1c(-c2ccc(Cl)cc2)nc2cccnc21 | > 10 µM | 100 mg/kg | –
16 | NC(=O)Cn1c(-c2ccc(F)cc2)nc2cccnc21 | > 10 µM | – | –
17 | CN(C)C(=O)Cn1c(-c2ccc(Br)cc2)nc2cccnc21 | – | 7 mg/kg | IC50 [3]: 3 µM
18 | CCCN(CCC)C(=O)Cn1c(-c2ccc(Cl)cc2)nc2ccccc21 | 2.7 µM | – | –

Row | Compound | IC50 [1] | ED50 (Mus musculus [2]; Mus musculus, read-out: ED50) | further results
19 | CC(=O)NCCNC(=O)Cn1c(-c2ccc(Cl)cc2)nc2cccnc21 | 7.2 µM | – | –
20 | CCCN(CCC)C(=O)Cn1c(-c2ccc(Cl)cc2)nc2ncccc21 | > 10 µM | – | –
21 | O=C(Cn1c(-c2ccc(Cl)cc2)nc2cccnc21)N1CCCC1 | 2.7 µM | 17.9 mg/kg | –
22 | C[C@@H](C(=O)N(C)C)n1c(-c2ccc(Cl)cc2)nc2cccnc21 | > 10 µM | 31.6 mg/kg | –
23 | NC(=O)Cn1c(-c2ccccc2)nc2cccnc21 | – | – | IC50 [3]: > 10 µM
24 | CCOC(=O)CCCNC(=O)Cn1c(-c2ccc(Cl)cc2)nc2cccnc21 | > 10 µM | 100 mg/kg | –
25 | CC(=O)Oc1ccc2nc(-c3ccc(Cl)cc3)n(CC(=O)N(C)C)c2n1 | > 10 µM | 100 mg/kg | –
26 | NC(=O)Cn1c(-c2ccc(Cl)cc2)nc2cccnc21 | 8 µM | 4.1 mg/kg | ED50 (Mus musculus [11]): 211 mg/kg; ED50 (Mus musculus [12]): 174 mg/kg; ED50 (Mus musculus [4]): 329 mg/kg; TD50 [13]: > 1000 mg/kg
27 | CCCN(CCC)C(=O)Cn1c(-c2ccc(Cl)cc2)nc2cccnc21 | 0.38 µM | 11 mg/kg | –
28 | CN(C)C(=O)Cn1c(-c2ccccn2)nc2cccnc21 | – | – | IC50 [3]: 2.6 µM
29 | CN(C)C(=O)Cn1c(-c2cccc(Cl)c2)nc2cccnc21 | – | > 56.2 mg/kg | IC50 [3]: 2.4 µM; ED50 (Mus musculus [2]): <100 mg/kg
30 | CN(C)C(=O)Cn1c(Cc2ccc(Cl)cc2)nc2cccnc21 | > 10 µM | – | –
31 | CN(C)C(=O)Cn1c(-c2ccccc2)nc2cccnc21 | > 10 µM | 35 mg/kg | –
32 | NC(=O)Cn1c(-c2ccc(Cl)cc2)nc2ccc[n+]([O-])c21 | > 10 µM | 52.1 mg/kg | –
33 | CN(C)C(=O)Cn1c(-c2ccc(Cl)cc2)nc2ccc(O)nc21 | 5.2 µM | – | –
34 | CN(C)C(=O)Cn1c(-c2ccc(Cl)cc2)nc2ccc(Cl)nc21 | 0.46 µM | 1.1 mg/kg | –
35 | CCCC(CCC)C(=O)O [VALPROIC ACID] | – | – | ED50 (Mus musculus [4]): 272 mg/kg; ED50 (Mus musculus [5]): 149 mg/kg
36 | CN(C)C(=O)Cn1c(-c2ccc(F)cc2)nc2cccnc21 | > 10 µM | 40.5 mg/kg | –

— ChEMBL document CHEMBL1125815, “2-Phenyl-3H-imidazo[4,5-b]pyridine-3-acetamides as non-benzodiazepine anticonvulsants and anxiolytics” (J Med Chem, 1991)
